Measured values reported in ChEMBL document CHEMBL3351227, “Solving the supply of resveratrol tetramers from Papua New Guinean rainforest anisoptera species that inhibit bacterial type III secretion systems” (J Nat Prod, 2014).
The source made the active and inactive calls. The rule behind the calls is not given here.

Assays:
[1] = tested on: Yersinia pseudotuberculosis YPIII; test: Antimicrobial activity against Yersinia pseudotuberculosis YPIII PIB102-Elux at 364 uM by spectrophotometry; format: functional
[2] = Inhibition of YopH in Yersinia pseudotuberculosis YPIII PIB102-Elux using p-nitrophenyl phosphate as substrate measured after 3 hrs 15 mins by phosphatase enzyme assay
Procedure, shortened: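 Same YopE-reporter culture and incubation, with Ca2+-depleted BHI and compounds at 10–100 μM. Before decanal addition, an aliquot went into pNPP (12.5 mM in 20 mM MES pH 5.0, 0.8 mM DTT). This was incubated 15 min at 37 °C, stopped with NaOH and read at 405 nm. IC50 was interpolated from dose–response curves. Bacteria in BHI with 2.5 mM Ca2+ were the negative control.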

[3] = Inhibition of YopE in Yersinia pseudotuberculosis YPIII PIB102-Elux measured after 3 hrs 15 mins by luminescent reporter-gene assay
Procedure, shortened: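 Strain was grown on LB agar with 25 μg/mL chloramphenicol for 48 h at 26 °C, then in BHI with chloramphenicol for 12−16 h at 26 °C. It was diluted to OD620 0.2, then 1 in 4 into Ca2+-depleted BHI (5 mM EGTA, 20 mM MgCl2). Compounds were tested at 10–100 μM. Incubation was 1 h at 26 °C, 3 h at 37 °C, then 15 min at 26 °C. Luminescence was read after adding 0.1% decanal, and IC50 was interpolated from dose–response.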

Compound | Activity [1] | IC50 [2] [µM] | IC50 [3] [µM]
Oc1ccc([C@@H]2c3c(O)cc(O)cc3[C@@H]3c4c(cc(O)cc4[C@H]2[C@@H]2c4cc(O)cc5c4[C@@H](c4cc(O)cc(O)c4[C@H]2c2ccc(O)cc2)[C@H](c2ccc(O)cc2)O5)O[C@H]3c2ccc(O)cc2)cc1 | inactive | 2.9 | 8.8
OC[C@H]1O[C@@H](Oc2cc3c4c(c2)[C@@H]([C@@H]2c5cc(O)cc6c5[C@@H](c5cc(O)cc(O)c5[C@H]2c2ccc(O)cc2)[C@H](c2ccc(O)cc2)O6)[C@H](c2ccc(O)cc2)c2c(O)cc(O)cc2[C@H]4[C@H](c2ccc(O)cc2)O3)[C@H](O)[C@@H](O)[C@@H]1O [VATALBINOSIDE A] | inactive | 4.5 | 12.5
Oc1ccc([C@@H]2c3c(O)cc(O)cc3[C@@H]3c4c(cc(O)c5c4[C@@H]2[C@H](c2ccc(O)cc2)[C@H]5c2cc(O)cc4c2[C@@H](c2cc(O)cc(O)c2)[C@H](c2ccc(O)cc2)O4)O[C@H]3c2ccc(O)cc2)cc1 [Vaticanol B] |  | 3.3 | 9.9
CN[C@@H]1[C@H](O[C@H]2[C@H](O[C@H]3[C@H](O)[C@@H](O)[C@H](N=C(N)N)[C@@H](O)[C@@H]3N=C(N)N)O[C@@H](C)[C@]2(O)C=O)O[C@@H](CO)[C@H](O)[C@H]1O [STREPTOMYCIN] |  | 31 | 38
